Data from ChEMBL document CHEMBL1144548, “Dioxane and oxathiane nuclei: suitable substructures for muscarinic agonists” (Bioorg Med Chem, 2007).
Activity calls are given as the source filed them. The calls are words filed in the database; no cut-off is given here.

Tests used:
[1] = target: Muscarinic acetylcholine receptor M3 (Cavia porcellus) (UniProt Q8VH26); assay: Agonist activity at muscarinic M3 receptor in guinea-pig ileum; type: functional, tissue-based
Method in brief: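 Isolated tissues in an organ bath were washed for 30 min, then a cumulative dose–response curve to the compound was built. Contractions were recorded isometrically by force transducer and expressed as % of the maximal control-curve response. Parallel untreated tissues checked sensitivity drift. Values are means ± SEM of four to six independent experiments.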

[2] = target: T1, Muscarinic acetylcholine receptor M1 (Homo sapiens) (UniProt P11229); assay: Antagonist activity at muscarinic M1 receptor in rabbit stimulated vas deferens at 10 uM; type: functional, tissue-based; settings: Oryctolagus cuniculus, target entry is the homologue from another species
T1 sequence (whole entry): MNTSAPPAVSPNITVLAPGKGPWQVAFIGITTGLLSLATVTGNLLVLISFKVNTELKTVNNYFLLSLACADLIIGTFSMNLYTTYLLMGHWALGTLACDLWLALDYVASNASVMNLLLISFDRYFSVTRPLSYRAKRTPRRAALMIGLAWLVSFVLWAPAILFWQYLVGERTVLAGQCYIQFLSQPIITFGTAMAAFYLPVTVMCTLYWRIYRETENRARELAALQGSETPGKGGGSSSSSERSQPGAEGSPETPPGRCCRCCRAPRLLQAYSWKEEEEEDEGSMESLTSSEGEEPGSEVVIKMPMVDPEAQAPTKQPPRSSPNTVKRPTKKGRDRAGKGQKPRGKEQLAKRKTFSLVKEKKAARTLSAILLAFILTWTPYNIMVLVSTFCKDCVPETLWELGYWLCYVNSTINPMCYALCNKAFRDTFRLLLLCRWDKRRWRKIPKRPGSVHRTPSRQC

[3] = test system: Muscarinic acetylcholine receptor M2 (Cavia porcellus); assay: Agonist activity at muscarinic M2 receptor in guinea-pig stimulated left atria
[4] = test system: Muscarinic acetylcholine receptor M4 (Cavia porcellus); assay: Intrinsic activity at muscarinic M4 receptor in guinea-pig lung strips assessed as ratio of agonist activity to activity of McN-A-343
[5] = test system: Muscarinic acetylcholine receptor M2 (Cavia porcellus); assay: Intrinsic activity at muscarinic M2 receptor in guinea-pig stimulated left atria assessed as ratio of agonist activity to activity of arecaidine propargyl ester
[6] = test system: Muscarinic acetylcholine receptor M4 (Cavia porcellus); assay: Agonist muscarinic M4 receptor in guinea-pig lung strips
[7] = target: Muscarinic acetylcholine receptor M3 (Cavia porcellus) (UniProt Q8VH26); assay: Intrinsic activity at muscarinic M3 receptor in guinea-pig ileum assessed as ratio of agonist activity to activity of […]; type: functional, tissue-based
[8] = target: T2, Muscarinic acetylcholine receptor M4 (Homo sapiens, UniProt P08173); assay: Agonist activity at human muscarinic M4 receptor expressed in CHO cells; type: functional, cell-based
T2 sequence (P08173 whole entry): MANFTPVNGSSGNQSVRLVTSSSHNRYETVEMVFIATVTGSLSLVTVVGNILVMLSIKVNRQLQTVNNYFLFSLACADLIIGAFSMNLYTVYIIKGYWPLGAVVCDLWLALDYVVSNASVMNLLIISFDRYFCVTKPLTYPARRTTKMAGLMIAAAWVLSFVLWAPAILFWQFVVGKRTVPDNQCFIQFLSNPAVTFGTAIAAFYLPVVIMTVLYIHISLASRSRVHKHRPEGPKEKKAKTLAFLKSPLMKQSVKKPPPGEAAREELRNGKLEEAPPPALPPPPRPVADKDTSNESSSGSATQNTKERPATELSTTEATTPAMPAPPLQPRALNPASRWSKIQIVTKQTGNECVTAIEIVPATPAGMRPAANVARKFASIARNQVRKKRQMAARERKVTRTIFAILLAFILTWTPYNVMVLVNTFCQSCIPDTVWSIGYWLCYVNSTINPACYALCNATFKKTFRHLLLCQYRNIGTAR

[9] = target: T1, Muscarinic acetylcholine receptor M1 (Homo sapiens); settings: Oryctolagus cuniculus; Vas deferens
[10] = target: T3, Muscarinic acetylcholine receptor M5 (Homo sapiens) (UniProt P08912); assay: Agonist activity at human muscarinic M5 receptor expressed in CHO cells; type: functional, cell-based
T3 sequence (whole entry): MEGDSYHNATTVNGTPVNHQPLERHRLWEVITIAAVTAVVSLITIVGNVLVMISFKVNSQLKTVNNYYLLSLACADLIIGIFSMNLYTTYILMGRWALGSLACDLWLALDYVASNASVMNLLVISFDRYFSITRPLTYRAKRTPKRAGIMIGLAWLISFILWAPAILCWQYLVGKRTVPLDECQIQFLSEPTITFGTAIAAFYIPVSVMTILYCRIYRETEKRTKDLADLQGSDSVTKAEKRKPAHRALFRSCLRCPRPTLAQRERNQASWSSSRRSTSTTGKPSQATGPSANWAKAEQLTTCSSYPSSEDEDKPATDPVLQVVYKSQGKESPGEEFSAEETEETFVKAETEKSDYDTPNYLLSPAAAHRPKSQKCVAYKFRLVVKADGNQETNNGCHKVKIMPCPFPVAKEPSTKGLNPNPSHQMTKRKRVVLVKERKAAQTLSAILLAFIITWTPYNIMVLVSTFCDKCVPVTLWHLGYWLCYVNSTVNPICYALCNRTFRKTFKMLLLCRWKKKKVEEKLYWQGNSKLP

[11] = target: T4, Muscarinic acetylcholine receptor M2 (Homo sapiens) (UniProt P08172); assay: Antagonist activity at muscarinic M2 receptor in guinea-pig stimulated left atria at 10 uM; type: functional; settings: Cavia porcellus, target entry is the homologue from another species
T4 sequence (whole entry): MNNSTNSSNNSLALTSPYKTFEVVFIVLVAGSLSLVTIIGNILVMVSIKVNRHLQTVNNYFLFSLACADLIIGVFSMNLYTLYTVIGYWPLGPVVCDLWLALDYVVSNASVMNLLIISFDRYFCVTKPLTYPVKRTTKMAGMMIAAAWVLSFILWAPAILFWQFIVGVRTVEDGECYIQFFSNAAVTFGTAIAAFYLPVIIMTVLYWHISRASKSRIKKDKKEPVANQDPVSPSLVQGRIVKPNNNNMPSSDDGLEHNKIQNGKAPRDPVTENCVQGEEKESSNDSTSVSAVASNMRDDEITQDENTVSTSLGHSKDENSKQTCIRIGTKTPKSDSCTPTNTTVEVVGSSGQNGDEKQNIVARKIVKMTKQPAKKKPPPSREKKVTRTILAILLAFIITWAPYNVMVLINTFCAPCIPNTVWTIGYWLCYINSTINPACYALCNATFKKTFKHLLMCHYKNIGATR

Sequence of Muscarinic acetylcholine receptor M3 (Cavia porcellus) (Q8VH26 1-587): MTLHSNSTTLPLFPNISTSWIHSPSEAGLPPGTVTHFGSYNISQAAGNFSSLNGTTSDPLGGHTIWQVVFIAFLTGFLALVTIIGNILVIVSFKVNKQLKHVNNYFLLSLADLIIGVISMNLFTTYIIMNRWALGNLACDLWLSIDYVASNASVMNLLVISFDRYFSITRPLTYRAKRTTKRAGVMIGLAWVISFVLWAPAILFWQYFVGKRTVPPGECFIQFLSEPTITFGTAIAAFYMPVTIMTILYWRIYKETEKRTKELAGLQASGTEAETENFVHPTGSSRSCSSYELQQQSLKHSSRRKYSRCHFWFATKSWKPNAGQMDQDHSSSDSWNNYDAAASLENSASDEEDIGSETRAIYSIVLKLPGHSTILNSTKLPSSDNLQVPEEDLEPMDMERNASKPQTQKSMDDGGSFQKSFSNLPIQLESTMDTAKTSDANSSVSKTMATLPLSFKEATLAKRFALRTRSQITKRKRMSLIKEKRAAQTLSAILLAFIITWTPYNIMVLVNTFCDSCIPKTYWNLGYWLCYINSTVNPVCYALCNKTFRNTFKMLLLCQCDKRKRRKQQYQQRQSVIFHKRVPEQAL

Compound `C[C@H]1OCC[C@@H](C[N+](C)(C)C)O1` has a pD2 [1] of 5.73, a pKb [2] of over 5 and a pD2 [3] of 5.24. It also gave an Intrinsic activity [4] of 1, an Intrinsic activity [5] of 1 and a pD2 [6] of 6.41. For the same compound, the Intrinsic activity [7] was 1.
Compound `CC1COCC(C[N+](C)(C)C)O1` (racemic; form 1) [listing 1 of 2 here] has an EC50 [8] of 2.51 µM.
Compound `C[C@H]1CSC[C@@H](C[N+](C)(C)C)O1` (relative stereo) has a pD2 [1] of 6.46, a pD2 [9] of 4.46 and a pD2 [3] of 6.26. The Intrinsic activity [5] was 1 and the Intrinsic activity [7] was 1.
`C[C@H]1COC[C@@H](C[N+](C)(C)C)O1` showed a pD2 [1] of 7.65, a pD2 [9] of 6.78 and an EC50 [8] of 2.82 µM.
Compound `C[C@@H]1O[C@H](C[N+](C)(C)C)CS1` has a pD2 [1] of 8.06.
Work on `C[C@H]1O[C@@H](C[N+](C)(C)C)CS1` yielded a pD2 [1] of 5.82.
Work on `C[C@@H]1COC[C@H](C[N+](C)(C)C)O1` yielded a pD2 [1] of 6.53, a pKb [2] of under 5 and an EC50 [8] of 25.1 µM. The Activity [10] was “inactive”.
Compound `CC1COCC(C[N+](C)(C)C)O1` (racemic; form 1) [listing 2 of 2 here] has a pD2 [1] of 7.34 and a pD2 [9] of 5.65.
With `CC1COCC(C[N+](C)(C)C)O1` (racemic; form 2) the EC50 [8] was 282 µM.
Work on `CC1OC(C[N+](C)(C)C)CS1` (racemic) yielded a pD2 [1] of 7.75 and a pD2 [9] of 6.81.
For `C[C@H]1OC[C@H](C[N+](C)(C)C)O1` (relative stereo), the pD2 [1] was 7.47.
Compound `C[C@H]1COC[C@H](C[N+](C)(C)C)O1` has a pD2 [1] of 6.02 and a pD2 [9] of 5.08.
In the case of `C[C@H]1OC[C@@H](C[N+](C)(C)C)O1` (relative stereo), the pD2 [1] is reported as 7.69.
`C[C@H]1CSC[C@H](C[N+](C)(C)C)O1` (relative stereo) was tested, and the pKb [11] was under 5, the pD2 [1] was 5.21 and the pKb [2] was under 5. It also gave an Intrinsic activity [7] of 1.
